Test results: ChEMBL document CHEMBL1914443, “Inhibition of c-Kit, VEGFR-2 (KDR), and ABCG2 by analogues of OSI-930” (Bioorg Med Chem Lett, 2011)

Experiments:
[1] = target: T1, Mast/stem cell growth factor receptor Kit (Homo sapiens, UniProt P10721); assay: Inhibition of c-Kit using Tyr 06 peptide as substrate at 1 uM after 60 mins by Z'-LYTE assay
[2] = target: T2, Vascular endothelial growth factor receptor 2 (Homo sapiens, UniProt P35968); assay: Inhibition of KDR using Tyr 01 peptide as substrate at 10 uM after 60 mins by Z'-LYTE assay
[3] = target: T2, Vascular endothelial growth factor receptor 2; assay: Inhibition of KDR using Tyr 01 peptide as substrate at 1 uM after 60 mins by Z'-LYTE assay
[4] = target: T1, Mast/stem cell growth factor receptor Kit; assay: Inhibition of c-Kit using Tyr 06 peptide as substrate at 10 uM after 60 mins by Z'-LYTE assay
[5] = target: Receptor-type tyrosine-protein kinase FLT3 (Homo sapiens) (UniProt P36888); assay: Inhibition of Flt3 using Tyr 02 peptide as substrate at 1 uM after 60 mins by Z'-LYTE assay
[6] = target: Angiopoietin-1 receptor (Homo sapiens) (UniProt Q02763); assay: Inhibition of Tie-2 using Tyr 05 peptide as substrate at 10 uM after 60 mins by Z'-LYTE assay
[7] = target: Vascular endothelial growth factor receptor 1 (Homo sapiens) (UniProt P17948); assay: Inhibition of VEGFR1 using Tyr 04 peptide as substrate at 10 uM after 60 mins by Z'-LYTE assay
[8] = target: Receptor-type tyrosine-protein kinase FLT3 (Homo sapiens) (UniProt P36888); assay: Inhibition of Flt3 using Tyr 02 peptide as substrate at 10 uM after 60 mins by Z'-LYTE assay
[9] = target: Platelet-derived growth factor receptor alpha (Homo sapiens) (UniProt P16234); assay: Inhibition of PDGFRalpha using Tyr 04 peptide as substrate at 10 uM after 60 mins by Z'-LYTE assay
[10] = target: Vascular endothelial growth factor receptor 3 (Homo sapiens) (UniProt P35916); assay: Inhibition of VEGFR3 using Tyr 04 peptide as substrate at 10 uM after 60 mins by Z'-LYTE assay
[11] = target: Angiopoietin-1 receptor (Homo sapiens) (UniProt Q02763); assay: Inhibition of Tie-2 using Tyr 05 peptide as substrate at 1 uM after 60 mins by Z'-LYTE assay
[12] = target: Vascular endothelial growth factor receptor 3 (Homo sapiens) (UniProt P35916); assay: Inhibition of VEGFR3 using Tyr 04 peptide as substrate at 1 uM after 60 mins by Z'-LYTE assay
[13] = target: Platelet-derived growth factor receptor alpha (Homo sapiens) (UniProt P16234); assay: Inhibition of PDGFRalpha using Tyr 04 peptide as substrate at 1 uM after 60 mins by Z'-LYTE assay
[14] = target: Platelet-derived growth factor receptor beta (Homo sapiens) (UniProt P09619); assay: Inhibition of PDGFRbeta using Tyr 04 peptide as substrate at 10 uM after 60 mins by Z'-LYTE assay
[15] = target: Platelet-derived growth factor receptor beta (Homo sapiens) (UniProt P09619); assay: Inhibition of PDGFRbeta using Tyr 04 peptide as substrate at 1 uM after 60 mins by Z'-LYTE assay
[16] = target: Vascular endothelial growth factor receptor 1 (Homo sapiens) (UniProt P17948); assay: Inhibition of VEGFR1 using Tyr 04 peptide as substrate at 1 uM after 60 mins by Z'-LYTE assay
ABCG2 = target: T3, ABCG2 (Homo sapiens, UniProt Q9UNQ0); assay: Inhibition of ATP-dependent ABCG2 pump assessed as ratio of compound IC50 for HEK/ABCG2-482-R2 cells to IC50 for HEK293/pcDNA3.1 cells after 72 hrs by MTT assay; settings: HEK/ABCG2-482-R2 cells versus HEK293/pcDNA3.1 cells, read-out: Ratio IC50
T3 sequence (Q9UNQ0 whole entry): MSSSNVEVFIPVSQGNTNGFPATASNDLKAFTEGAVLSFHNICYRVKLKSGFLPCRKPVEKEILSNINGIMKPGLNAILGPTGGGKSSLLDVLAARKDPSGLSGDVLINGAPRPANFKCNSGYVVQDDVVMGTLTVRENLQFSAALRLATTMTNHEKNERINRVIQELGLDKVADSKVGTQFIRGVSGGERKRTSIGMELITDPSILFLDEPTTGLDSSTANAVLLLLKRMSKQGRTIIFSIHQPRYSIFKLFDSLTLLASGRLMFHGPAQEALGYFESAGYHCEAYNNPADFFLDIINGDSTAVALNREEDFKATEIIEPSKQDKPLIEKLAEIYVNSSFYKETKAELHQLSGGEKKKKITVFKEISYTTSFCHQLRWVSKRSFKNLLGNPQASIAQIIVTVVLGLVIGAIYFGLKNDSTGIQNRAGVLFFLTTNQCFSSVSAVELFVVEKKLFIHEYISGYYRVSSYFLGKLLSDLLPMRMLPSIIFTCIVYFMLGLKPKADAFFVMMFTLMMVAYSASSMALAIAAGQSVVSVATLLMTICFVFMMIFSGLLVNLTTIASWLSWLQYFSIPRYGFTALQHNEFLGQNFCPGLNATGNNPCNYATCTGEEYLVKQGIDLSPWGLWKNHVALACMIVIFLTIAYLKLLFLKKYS
How it was run: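 Fold-resistance was calculated as mitoxantrone IC50 in HEK/ABCG2-482-R2 (wild-type ABCG2-transfected) cells divided by mitoxantrone IC50 in HEK293/pcDNA3 parental cells, with or without analogue at 10 μM. FTC at 2.5 μM served as the reference. Cell survival was measured by MTT. Results are means ± SD of at least three independent experiments, each run in triplicate.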

Platelet-derived growth factor receptor beta (Homo sapiens), sequence (P09619 whole entry): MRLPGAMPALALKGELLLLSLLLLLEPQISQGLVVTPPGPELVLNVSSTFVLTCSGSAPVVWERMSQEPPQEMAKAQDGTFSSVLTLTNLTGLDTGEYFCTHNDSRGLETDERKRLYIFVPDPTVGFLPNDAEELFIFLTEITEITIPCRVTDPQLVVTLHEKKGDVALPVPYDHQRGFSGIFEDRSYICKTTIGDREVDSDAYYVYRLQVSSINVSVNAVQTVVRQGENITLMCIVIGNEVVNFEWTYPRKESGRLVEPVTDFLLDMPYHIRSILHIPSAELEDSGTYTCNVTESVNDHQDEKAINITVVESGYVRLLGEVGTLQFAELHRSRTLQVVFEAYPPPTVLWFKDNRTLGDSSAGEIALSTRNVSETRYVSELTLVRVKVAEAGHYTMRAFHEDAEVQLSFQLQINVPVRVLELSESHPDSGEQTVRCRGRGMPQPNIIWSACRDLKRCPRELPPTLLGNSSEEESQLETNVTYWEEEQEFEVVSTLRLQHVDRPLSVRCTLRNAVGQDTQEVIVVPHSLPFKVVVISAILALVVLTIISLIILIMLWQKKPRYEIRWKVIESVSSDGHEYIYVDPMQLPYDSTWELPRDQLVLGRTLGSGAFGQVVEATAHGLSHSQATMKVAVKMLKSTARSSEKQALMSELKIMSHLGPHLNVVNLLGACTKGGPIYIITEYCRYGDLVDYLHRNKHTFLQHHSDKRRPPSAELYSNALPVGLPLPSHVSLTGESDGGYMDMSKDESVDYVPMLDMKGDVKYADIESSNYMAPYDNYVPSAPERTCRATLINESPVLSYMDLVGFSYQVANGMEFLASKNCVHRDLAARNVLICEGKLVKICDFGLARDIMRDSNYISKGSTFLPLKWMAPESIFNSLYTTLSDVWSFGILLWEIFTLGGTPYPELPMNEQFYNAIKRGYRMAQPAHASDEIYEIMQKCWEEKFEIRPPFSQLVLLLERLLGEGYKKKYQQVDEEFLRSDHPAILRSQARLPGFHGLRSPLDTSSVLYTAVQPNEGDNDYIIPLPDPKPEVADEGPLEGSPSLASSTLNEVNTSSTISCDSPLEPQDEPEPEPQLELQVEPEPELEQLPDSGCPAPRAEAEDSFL
Vascular endothelial growth factor receptor 1 (Homo sapiens), sequence (P17948 whole entry): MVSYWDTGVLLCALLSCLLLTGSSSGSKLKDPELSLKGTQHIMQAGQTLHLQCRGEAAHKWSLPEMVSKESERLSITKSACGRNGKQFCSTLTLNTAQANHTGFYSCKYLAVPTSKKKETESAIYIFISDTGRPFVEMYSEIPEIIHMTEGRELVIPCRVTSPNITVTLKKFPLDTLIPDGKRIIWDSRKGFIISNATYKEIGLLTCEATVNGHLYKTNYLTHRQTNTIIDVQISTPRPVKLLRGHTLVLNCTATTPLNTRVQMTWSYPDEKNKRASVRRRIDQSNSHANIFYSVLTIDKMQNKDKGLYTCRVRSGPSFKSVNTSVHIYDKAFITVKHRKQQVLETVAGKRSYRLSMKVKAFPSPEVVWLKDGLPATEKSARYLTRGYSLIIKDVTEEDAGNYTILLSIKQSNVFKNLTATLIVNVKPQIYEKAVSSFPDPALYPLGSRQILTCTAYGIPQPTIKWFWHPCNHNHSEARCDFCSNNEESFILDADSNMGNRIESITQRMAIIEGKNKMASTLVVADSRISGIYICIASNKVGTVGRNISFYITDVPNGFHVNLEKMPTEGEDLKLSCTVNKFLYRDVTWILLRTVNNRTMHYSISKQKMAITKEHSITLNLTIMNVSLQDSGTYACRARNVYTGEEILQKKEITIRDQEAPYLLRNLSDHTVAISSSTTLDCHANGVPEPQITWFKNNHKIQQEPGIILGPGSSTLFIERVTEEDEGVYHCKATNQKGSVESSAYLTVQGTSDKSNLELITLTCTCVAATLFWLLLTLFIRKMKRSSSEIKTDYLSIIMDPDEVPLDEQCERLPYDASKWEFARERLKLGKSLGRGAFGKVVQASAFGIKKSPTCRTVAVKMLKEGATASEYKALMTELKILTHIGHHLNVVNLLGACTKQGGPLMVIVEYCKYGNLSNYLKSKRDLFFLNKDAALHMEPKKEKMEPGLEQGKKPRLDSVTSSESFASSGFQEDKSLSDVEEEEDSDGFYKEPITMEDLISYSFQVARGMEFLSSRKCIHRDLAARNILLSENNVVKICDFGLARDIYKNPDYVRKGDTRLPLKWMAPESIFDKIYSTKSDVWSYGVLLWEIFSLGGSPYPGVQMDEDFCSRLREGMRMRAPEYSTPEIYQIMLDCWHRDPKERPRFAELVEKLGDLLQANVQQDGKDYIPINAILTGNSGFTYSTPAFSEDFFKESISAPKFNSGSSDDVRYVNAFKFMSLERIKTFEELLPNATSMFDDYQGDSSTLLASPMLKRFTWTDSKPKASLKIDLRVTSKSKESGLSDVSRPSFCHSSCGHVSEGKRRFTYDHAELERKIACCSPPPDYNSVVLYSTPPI
T1 sequence (P10721 whole entry): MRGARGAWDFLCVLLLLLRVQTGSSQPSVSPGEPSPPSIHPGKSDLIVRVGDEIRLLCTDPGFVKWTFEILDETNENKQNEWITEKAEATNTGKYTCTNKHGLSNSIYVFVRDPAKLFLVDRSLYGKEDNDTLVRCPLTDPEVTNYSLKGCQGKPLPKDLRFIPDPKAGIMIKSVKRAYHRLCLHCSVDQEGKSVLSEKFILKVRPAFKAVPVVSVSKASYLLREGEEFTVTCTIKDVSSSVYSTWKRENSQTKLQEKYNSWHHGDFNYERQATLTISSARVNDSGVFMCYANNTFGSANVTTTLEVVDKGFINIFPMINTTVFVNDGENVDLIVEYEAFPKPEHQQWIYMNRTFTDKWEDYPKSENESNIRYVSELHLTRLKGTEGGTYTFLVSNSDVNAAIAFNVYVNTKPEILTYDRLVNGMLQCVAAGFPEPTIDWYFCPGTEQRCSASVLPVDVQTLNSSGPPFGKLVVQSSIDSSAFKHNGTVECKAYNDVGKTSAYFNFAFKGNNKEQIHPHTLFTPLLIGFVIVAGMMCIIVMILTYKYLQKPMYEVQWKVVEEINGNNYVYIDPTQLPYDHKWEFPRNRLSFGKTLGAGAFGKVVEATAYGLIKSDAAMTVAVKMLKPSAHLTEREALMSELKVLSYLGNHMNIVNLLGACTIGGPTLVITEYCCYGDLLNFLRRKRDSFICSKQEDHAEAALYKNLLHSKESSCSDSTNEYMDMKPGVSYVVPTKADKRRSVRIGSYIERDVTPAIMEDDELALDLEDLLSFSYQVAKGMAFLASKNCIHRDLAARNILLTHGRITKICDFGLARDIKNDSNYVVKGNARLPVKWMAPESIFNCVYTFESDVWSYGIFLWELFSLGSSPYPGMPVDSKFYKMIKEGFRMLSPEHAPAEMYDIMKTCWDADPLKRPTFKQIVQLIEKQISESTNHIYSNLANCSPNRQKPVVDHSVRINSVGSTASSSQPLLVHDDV
Platelet-derived growth factor receptor alpha (Homo sapiens), sequence (P16234 whole entry): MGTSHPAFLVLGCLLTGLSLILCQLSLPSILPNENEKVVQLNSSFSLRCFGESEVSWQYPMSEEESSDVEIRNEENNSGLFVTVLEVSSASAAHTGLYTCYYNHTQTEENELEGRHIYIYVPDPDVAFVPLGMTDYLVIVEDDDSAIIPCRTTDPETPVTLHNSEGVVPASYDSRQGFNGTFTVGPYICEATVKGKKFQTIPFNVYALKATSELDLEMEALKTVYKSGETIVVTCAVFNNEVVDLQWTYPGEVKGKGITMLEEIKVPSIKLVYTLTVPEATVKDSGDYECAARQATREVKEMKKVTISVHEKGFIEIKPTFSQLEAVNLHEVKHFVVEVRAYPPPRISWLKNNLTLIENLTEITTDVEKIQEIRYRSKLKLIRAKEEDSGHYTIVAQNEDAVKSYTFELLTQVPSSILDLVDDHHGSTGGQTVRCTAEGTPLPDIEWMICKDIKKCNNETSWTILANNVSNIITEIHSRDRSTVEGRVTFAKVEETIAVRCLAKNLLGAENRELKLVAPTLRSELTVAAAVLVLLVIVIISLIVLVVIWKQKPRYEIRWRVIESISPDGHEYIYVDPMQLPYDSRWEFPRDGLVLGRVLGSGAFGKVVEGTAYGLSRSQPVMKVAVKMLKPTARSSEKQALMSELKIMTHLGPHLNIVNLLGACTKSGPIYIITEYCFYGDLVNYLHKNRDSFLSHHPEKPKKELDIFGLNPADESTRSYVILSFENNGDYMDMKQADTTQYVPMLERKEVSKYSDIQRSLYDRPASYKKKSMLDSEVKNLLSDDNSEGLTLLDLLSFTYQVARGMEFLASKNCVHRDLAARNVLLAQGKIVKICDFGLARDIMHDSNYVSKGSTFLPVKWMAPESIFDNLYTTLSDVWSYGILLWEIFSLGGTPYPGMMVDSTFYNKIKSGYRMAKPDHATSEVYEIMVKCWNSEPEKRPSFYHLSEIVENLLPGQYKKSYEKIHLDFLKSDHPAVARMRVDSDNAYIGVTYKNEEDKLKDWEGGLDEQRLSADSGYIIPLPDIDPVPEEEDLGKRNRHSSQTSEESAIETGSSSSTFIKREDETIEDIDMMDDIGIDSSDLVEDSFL

O=C(CBr)Nc1cccc(CN2C(=O)CN(c3ccc(OC(F)(F)F)cc3)C(=O)c3sccc32)c1
inhibition [1]: < 40%
inhibition [2]: < 40%
inhibition [3]: < 40%
inhibition [4]: 41%

O=C(Nc1ccc(OC(F)(F)F)cc1)c1sccc1NCc1cccc(N=C=S)c1
inhibition [5]: < 40%
inhibition [6]: < 40%
inhibition [7]: < 40%
inhibition [8]: < 40%
inhibition [9]: < 40%
inhibition [10]: < 40%
inhibition [11]: < 40%
inhibition [12]: < 40%
inhibition [13]: < 40%
inhibition [1]: < 40%
inhibition [2]: < 40%
inhibition [14]: < 40%
inhibition [3]: < 40%
inhibition [15]: < 40%
inhibition [4]: < 40%
inhibition [16]: < 40%

Nc1ccccc1CNc1ccsc1C(=O)Nc1ccc(OC(F)(F)F)cc1
inhibition [5]: < 40%
inhibition [6]: < 40%
inhibition [7]: < 40%
inhibition [8]: < 40%
inhibition [9]: < 40%
inhibition [10]: < 40%
inhibition [11]: < 40%
inhibition [12]: < 40%
inhibition [13]: < 40%
inhibition [1]: < 40%
inhibition [2]: < 40%
inhibition [14]: < 40%
inhibition [3]: < 40%
inhibition [15]: < 40%
inhibition [4]: < 40%
inhibition [16]: < 40%

O=C(Nc1ccc(OC(F)(F)F)cc1)c1sccc1NCc1ccc(O)cc1
inhibition [1]: < 40%
inhibition [2]: 54%
inhibition [14]: 44%
inhibition [3]: < 40%
inhibition [4]: 68%

CC(=O)Nc1cc(CNc2ccsc2C(=O)Nc2ccc(OC(F)(F)F)cc2)ccn1
inhibition [1]: 81%
inhibition [2]: 101%
inhibition [3]: 101%
inhibition [4]: 102%

CC(=O)Nc1ccccc1CNc1ccsc1C(=O)Nc1ccc(OC(F)(F)F)cc1
inhibition [5]: < 40%
inhibition [6]: < 40%
inhibition [7]: < 40%
inhibition [8]: < 40%
inhibition [9]: < 40%
inhibition [10]: < 40%
inhibition [11]: < 40%
inhibition [12]: < 40%
inhibition [13]: < 40%
inhibition [1]: < 40%
inhibition [2]: < 40%
inhibition [14]: < 40%
inhibition [3]: < 40%
inhibition [15]: < 40%
inhibition [4]: < 40%
inhibition [16]: < 40%

O=C(Nc1ccc(OC(F)(F)F)cc1)c1sccc1NCc1cccc([N+](=O)[O-])c1
inhibition [5]: < 40%
inhibition [6]: < 40%
inhibition [7]: < 40%
inhibition [8]: < 40%
inhibition [9]: < 40%
inhibition [10]: < 40%
inhibition [11]: < 40%
inhibition [12]: < 40%
inhibition [13]: < 40%
inhibition [1]: < 40%
inhibition [2]: < 40%
inhibition [14]: < 40%
inhibition [3]: < 40%
inhibition [15]: < 40%
inhibition [4]: < 40%
inhibition [16]: < 40%

Nc1cnccc1CNc1ccsc1C(=O)Nc1ccc(OC(F)(F)F)cc1
inhibition [8]: 41%
inhibition [10]: 41%
inhibition [1]: 57%
inhibition [2]: 88%
inhibition [14]: 47%
inhibition [3]: 50%
inhibition [4]: 91%

O=C(Nc1ccc(OC(F)(F)F)cc1)c1sccc1NCc1ccccc1[N+](=O)[O-]
inhibition [5]: < 40%
inhibition [6]: < 40%
inhibition [7]: < 40%
inhibition [8]: < 40%
inhibition [9]: < 40%
inhibition [10]: < 40%
inhibition [11]: < 40%
inhibition [12]: < 40%
inhibition [13]: < 40%
inhibition [1]: < 40%
inhibition [2]: < 40%
inhibition [14]: < 40%
inhibition [3]: < 40%
inhibition [15]: < 40%
inhibition [4]: < 40%
inhibition [16]: < 40%

O=C(Nc1ccc(OC(F)(F)F)cc1)c1sccc1NCc1ccncc1[N+](=O)[O-]
inhibition [1]: < 40%
inhibition [2]: < 40%
inhibition [3]: < 40%
inhibition [4]: 80%

Nc1cccc(CNc2ccsc2C(=O)Nc2ccc(OC(F)(F)F)cc2)c1
inhibition [5]: < 40%
inhibition [6]: < 40%
inhibition [7]: < 40%
inhibition [8]: < 40%
inhibition [9]: < 40%
inhibition [10]: < 40%
inhibition [11]: < 40%
inhibition [12]: < 40%
inhibition [13]: < 40%
inhibition [1]: < 40%
inhibition [2]: < 40%
inhibition [14]: < 40%
inhibition [3]: < 40%
inhibition [15]: < 40%
inhibition [4]: < 40%
inhibition [16]: < 40%

O=C1c2c(O)ccc(O)c2C(=O)c2c(NCCNCCO)ccc(NCCNCCO)c21 [MITOXANTRONE]
selectivity ratio at 72 h (ABCG2): 15.3

CC(=O)Nc1cccc(CNc2ccsc2C(=O)Nc2ccc(OC(F)(F)F)cc2)c1
inhibition [1]: < 40%
inhibition [2]: < 40%
inhibition [3]: < 40%
inhibition [4]: 58%

Nc1ccc(CNc2ccsc2C(=O)Nc2ccc(OC(F)(F)F)cc2)cc1
inhibition [5]: < 40%
inhibition [6]: < 40%
inhibition [7]: < 40%
inhibition [8]: < 40%
inhibition [9]: < 40%
inhibition [10]: < 40%
inhibition [11]: < 40%
inhibition [12]: < 40%
inhibition [13]: < 40%
inhibition [1]: < 40%
inhibition [2]: < 40%
inhibition [14]: < 40%
inhibition [3]: < 40%
inhibition [15]: < 40%
inhibition [4]: < 40%
inhibition [16]: < 40%

O=C(Nc1ccc(OC(F)(F)F)cc1)c1sccc1NCc1ccc([N+](=O)[O-])cc1
inhibition [5]: < 40%
inhibition [6]: < 40%
inhibition [7]: < 40%
inhibition [8]: < 40%
inhibition [9]: < 40%
inhibition [10]: < 40%
inhibition [11]: < 40%
inhibition [12]: < 40%
inhibition [13]: < 40%
inhibition [1]: < 40%
inhibition [2]: < 40%
inhibition [14]: < 40%
inhibition [3]: < 40%
inhibition [15]: < 40%
inhibition [4]: < 40%
inhibition [16]: < 40%

O=C(Nc1ccc(OC(F)(F)F)cc1)c1sccc1NCc1ccc(N=C=S)cc1
inhibition [5]: < 40%
inhibition [6]: < 40%
inhibition [7]: < 40%
inhibition [8]: < 40%
inhibition [9]: < 40%
inhibition [10]: < 40%
inhibition [11]: < 40%
inhibition [12]: < 40%
inhibition [13]: < 40%
inhibition [1]: < 40%
inhibition [2]: < 40%
inhibition [14]: < 40%
inhibition [3]: < 40%
inhibition [15]: < 40%
inhibition [4]: < 40%
inhibition [16]: < 40%

CC(=O)Nc1ccc(CNc2ccsc2C(=O)Nc2ccc(OC(F)(F)F)cc2)cc1
inhibition [5]: < 40%
inhibition [6]: < 40%
inhibition [7]: < 40%
inhibition [8]: < 40%
inhibition [9]: < 40%
inhibition [10]: < 40%
inhibition [11]: < 40%
inhibition [12]: < 40%
inhibition [13]: < 40%
inhibition [1]: < 40%
inhibition [2]: < 40%
inhibition [14]: < 40%
inhibition [3]: < 40%
inhibition [15]: < 40%
inhibition [4]: < 40%
inhibition [16]: < 40%

O=C(Nc1ccc(OC(F)(F)F)cc1)c1sccc1NCc1ccccc1N=C=S
inhibition [5]: < 40%
inhibition [6]: < 40%
inhibition [7]: < 40%
inhibition [8]: < 40%
inhibition [9]: < 40%
inhibition [10]: < 40%
inhibition [11]: < 40%
inhibition [12]: < 40%
inhibition [13]: < 40%
inhibition [1]: < 40%
inhibition [2]: < 40%
inhibition [14]: < 40%
inhibition [3]: < 40%
inhibition [15]: < 40%
inhibition [4]: < 40%
inhibition [16]: < 40%
